# IDH1 R132H inh: inhibitors of human IDH1 R132H | IDH1 R132H reductase, diaphorase/resazurin fluorescence, 60 min | inhibition, % at 10 µM | 70,000 compounds, 0.18% hits | AID 624101; in the data active = inhibition above about 34%; inconclusive = no clear call, values can overlap the other calls; inactive = below about 11%;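 also: 0% = DMSO and 100% = no enzyme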
# Target sequence (O75874 whole entry R132H): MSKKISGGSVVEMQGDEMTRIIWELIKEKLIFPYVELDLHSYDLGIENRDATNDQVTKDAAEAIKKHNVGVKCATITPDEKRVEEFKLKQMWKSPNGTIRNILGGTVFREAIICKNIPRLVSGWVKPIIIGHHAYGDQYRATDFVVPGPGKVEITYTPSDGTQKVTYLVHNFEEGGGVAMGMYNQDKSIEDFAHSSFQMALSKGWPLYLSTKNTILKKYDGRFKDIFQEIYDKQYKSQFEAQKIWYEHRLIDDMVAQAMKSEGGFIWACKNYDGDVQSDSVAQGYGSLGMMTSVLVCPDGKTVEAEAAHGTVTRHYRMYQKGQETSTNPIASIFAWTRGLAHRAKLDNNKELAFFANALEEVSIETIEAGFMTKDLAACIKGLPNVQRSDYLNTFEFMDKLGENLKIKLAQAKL
# T cruzi growth-1: T. cruzi proliferation inhibition; 77,000 compounds, 5.9% hits; inhibition, % at 8.34 µM; AID 624255; T. cruzi beta-gal in NIH3T3, GalScreen luminescence, 90 h;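 active = mean inhibition above about 93%, with at least 55% of replicates each passing it, limit read from the data, passing the limit was not always enough; inconclusive = only one of those two conditions holds; inactive = neither condition holds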
# GASC1 inh: blocks human GASC-1 (KDM4C) demethylase activity | Q9H3R0 | GST-KDM4C 2-372, H3K9me3 peptide, LANCE TR-FRET | inhibition, % at 12.5 µM | 96,000 compounds, 0.15% hits | AID 720574;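 active = mean replicate inhibition above about 25%, with at least 55% of replicates also reaching it, limit read from the data, passing the limit was not always enough; inconclusive = only one of those two conditions met; inactive = neither condition met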
#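 Test system: N-terminal GST-fused human GASC-1 (KDM4C) fragment, residues 2-372; quantity: GASC-1 enzyme at 10 nM final in reaction; dosing: single dose; schedule: 30 min demethylation and 1 h detection at room temperature; signal: LANCE TR-FRET, excitation 340 nm, emissions 618 and 671 nm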
# T cruzi growth-2: inhibitors of T. cruzi proliferation | shares compounds with T cruzi growth-1 | inhibition, % at 8.35 µM | T. cruzi beta-gal in NIH3T3, GalScreen luminescence, 90 h | 5,600 compounds, 72% hits;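 active = mean replicate inhibition above about 95% and at least 55% of replicates individually reaching it, limit read from the data; inconclusive = only one of the two criteria is met; inactive = neither criterion is met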
# T cruzi growth-3: inhibitors of T. cruzi proliferation | AID 651740 | 5,600 compounds, 21% hits | shares compounds with T cruzi growth-1 | T. cruzi beta-gal in NIH3T3, GalScreen luminescence, 90 h | inhibition, % at 2.09 µM;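 active = mean inhibition above about 95%, with at least 55% of replicates also reaching it, limit read from the data; inconclusive = meets just one of the two conditions; inactive = meets neither condition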;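 also: plate controls were neutral control median for no effect and positive control median for full effect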
# 3T3 cytotox: kills mouse NIH/3T3 fibroblasts. shares compounds with T cruzi growth-1. NIH/3T3 viability, CellTiter-Glo ATP luminescence, 90 h. cytotoxicity (signal decrease), % at 8.35 µM. 5,600 compounds, 14% hits. AID 651742;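 active = mean signal decrease across replicates above about 35% based on untreated-well scatter, with enough replicates individually passing, limit read from the data; inconclusive = no rule stated though some were filed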;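 also: 0% = median of neutral control wells and 100% = median of positive control wells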
# 3T3 cytotox 2: cytotoxicity in mouse NIH/3T3 fibroblasts. shares compounds with T cruzi growth-1. inhibition, % at 24.9 µM. 5,600 compounds, 56% hits. NIH/3T3 viability, CellTiter-Glo ATP luminescence, 90 h;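 active = mean loss of cell viability signal at or above a set limit, and enough replicates individually reaching it; inconclusive = meets only the mean limit or only the replicate share; inactive = meets neither condition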;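 also: 0% = median of neutral control wells and 100% = median of positive control wells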
# Numbers without * were called inactive; ? = inconclusive; / = not tested or not shown. The sample as a whole holds a higher share of hits than the screen did.
SMILES,IDH1 R132H inh,T cruzi growth-1,GASC1 inh,T cruzi growth-2,T cruzi growth-3,3T3 cytotox,3T3 cytotox 2
Cc1noc(NS(=O)(=O)c2ccc(NC(=O)C3COc4ccccc4O3)cc2)c1C (configuration not stated),0,/,/,/,/,/,/
CCc1ccccc1NC(=O)Cn1nc([N+](=O)[O-])cc1C,0,/,/,/,/,/,/
C[C@H](CO)N1C[C@H](C)[C@@H](CN(C)S(C)(=O)=O)Oc2cc(C3=CCCC3)ccc2S1(=O)=O,/,4,2,/,/,/,/
C[C@@H]1CN([C@@H](C)CO)S(=O)(=O)c2ccc(-c3cccc(F)c3)cc2O[C@H]1CN(C)S(=O)(=O)c1ccc(F)cc1,/,113*,1,101*,108*,49*,48*
COc1ccc(-c2cc(C(F)F)n3ncc(C(=O)N(C)Cc4cnn(C)c4C)c3n2)cc1,0,/,/,/,/,/,/
COCC#Cc1ccc([C@H]2[C@H](CO)N3CCCCN(S(=O)(=O)c4ccc(OC)cc4)C[C@@H]23)cc1,/,?,-1,100*,40,-1,11
O=C(Nc1ccc(I)cc1C(=O)NCCN1CCOCC1)c1cccnc1,1,/,/,/,/,/,/
Cc1ccc2c(c1)c(-c1ccccc1)c(-c1ccccc1)n2CC(O)CN1CCN(CCO)CC1 (configuration not stated),-1,/,/,/,/,/,/
CCCNC(=O)N1[C@@H](CO)[C@H](c2ccc(C3=CCCC3)cc2)[C@@H]1CNC(C)=O,/,-11,2,/,/,/,/
CNC[C@@H]1Oc2cc(C#Cc3ccccn3)ccc2S(=O)(=O)N([C@H](C)CO)C[C@H]1C,0,103*,-3,110*,73,-7,-24
CC(C)c1ccc(NC(=O)CNS(=O)(=O)c2ccc(Br)cc2)cc1,0,/,/,/,/,/,/
C[C@@H]1CN([C@@H](C)CO)S(=O)(=O)c2ccc(C#CCN(C)C)cc2O[C@@H]1CN(C)C(=O)C1CCC1,/,94,1,/,/,/,/
C[C@H](CO)N1C[C@H](C)[C@@H](CN(C)Cc2cccnc2)Oc2cc(C#C[C@@H](C)O)ccc2S1(=O)=O,/,39,/,/,/,/,/
CCc1ccc(NC(=O)Cn2cnc3ccccc3c2=O)cc1,0,/,/,/,/,/,/
C[C@@H]1CN([C@@H](C)CO)C(=O)Cc2cc(NC(=O)c3ccncc3)ccc2O[C@@H]1CN(C)Cc1ccc(Oc2ccccc2)cc1,/,100,0,/,/,/,/
NCCNc1ccc([N+](=O)[O-])c(NCCO)c1,0,/,/,/,/,/,/
CC(C)CC#Cc1ccc2c(c1)O[C@@H](CN(C)CC1CC1)[C@@H](C)CN([C@H](C)CO)S2(=O)=O,-3,107*,3,105*,52,38*,103*
Cc1ccc(S(=O)(=O)N(C)C[C@H]2OCCCC[C@@H](C)Oc3ccc(NC(=O)NC4CCCCC4)cc3C(=O)N([C@H](C)CO)C[C@H]2C)cc1,/,99*,-1,105*,?,-34,14
Cc1ccc2nc(-c3cccnc3)cc(C(=O)Nc3scc(-c4ccc(C)c(C)c4)c3C(N)=O)c2c1,0,/,/,/,/,/,/
COc1ccccc1-c1ccc2c(c1)O[C@@H](CN(C)C)[C@@H](C)CN([C@@H](C)CO)S2(=O)=O,1,22,2,/,/,/,/
C[C@@H]1CCCCO[C@H](CN(C)S(=O)(=O)c2ccc(F)cc2)[C@@H](C)CN([C@@H](C)CO)C(=O)c2cc(NS(=O)(=O)c3ccc(F)cc3)ccc2O1,0,111*,-1,103*,62,-4,19
O=C(NC[C@H]1[C@H](c2ccccc2)[C@H](CO)N1Cc1ccccn1)C1CCCC1,/,97*,1,48,-19,14,-1
COc1cccc(NC(=O)N(C)C[C@H]2Oc3ncc(C#Cc4ccc(F)cc4)cc3C(=O)N([C@H](C)CO)C[C@H]2C)c1,/,41,-2,/,/,/,/
C[C@H]1CN([C@@H](C)CO)S(=O)(=O)c2ccc(C3=CCCCC3)cc2O[C@@H]1CN(C)C(=O)C1CCCCC1,/,121*,1,103*,99*,-12,105*
C[C@H](CO)N1C[C@H](C)[C@@H](CN(C)C(=O)Nc2ccccc2)OCCCC[C@H](C)Oc2ccc(NS(=O)(=O)c3ccc(Cl)cc3)cc2C1=O,/,89,-1,/,/,/,/
SMILES,IDH1 R132H inh,T cruzi growth-1,GASC1 inh,T cruzi growth-2,T cruzi growth-3,3T3 cytotox,3T3 cytotox 2
O=C(Nc1cccc(F)c1)N1CCCCN2[C@H](CO)[C@H](c3ccc(-c4ccncc4)cc3)[C@@H]2C1,/,108*,1,100*,38,7,8
C[C@@H]1CN([C@@H](C)CO)C(=O)c2cccc(NC(=O)c3ccc(-c4nccs4)cc3)c2O[C@@H]1CN(C)Cc1ccc(C(F)(F)F)cc1,0,?,-3,111*,102*,-56,7
C[C@H]1CN([C@@H](C)CO)C(=O)Cc2cc(N(C)C)ccc2O[C@@H]1CN(C)Cc1ccc(Cl)c(Cl)c1,0,128*,1,116*,61,3,101*
CSc1nc(SCC(=O)N(c2ccccc2)c2ccccc2)c2c3c(sc2n1)CCC3,1,/,/,/,/,/,/
C[C@@H]1CN([C@@H](C)CO)C(=O)c2c(c3ccccc3n2C)-c2ccccc2CO[C@@H]1CN(C)S(=O)(=O)c1ccc(Cl)cc1,0,100*,0,98*,102*,3,66*
CC(=O)Cc1cc(O)cc2oc(C)cc(=O)c12,0,/,/,/,/,/,/
C[C@@H]1CN([C@@H](C)CO)C(=O)c2cccc(NC(=O)c3ccc(-c4nccs4)cc3)c2O[C@H]1CN(C)C(=O)Nc1ccc(C(F)(F)F)cc1,/,120*,-2,87,82,24,70*
CCCNC(=O)[C@H]1[C@H](CO)[C@H]2Cn3c(ccc(-c4cccc(OC)c4)c3=O)[C@@H]1N2CCC,/,79,-1,/,/,/,/
COc1ccc(S(=O)(=O)N(C)C[C@H]2Oc3cc(C#CC4CCCCC4)ccc3S(=O)(=O)N([C@H](C)CO)C[C@@H]2C)cc1,/,83,1,/,/,/,/

# Screens (PubChem BioAssay)
